Our source for the Activity values is ChEMBL document CHEMBL5030505, “Assessment of NR4A Ligands That Directly Bind and Modulate the Orphan Nuclear Receptor Nurr1” (J Med Chem, 2020).

The source made the active and inactive calls. No cut-off for these calls is given here.

Holding throughout (type): cell-based
Data set [1] has as its system HEK293T. Put plainly: Modulation of Gal4-fused VP16 expressed in HEK293T cells co-transfected with UAS repoter gene assessed as decrease in luciferase activity at 1.56 to 6.25 uM incubated for 18 hrs by luciferase reporter gene assay. The conditions noted are these: Human alphaherpesvirus 2, filed as modulator, dose 1.56-6.25 µM. Summed up:
(§1)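 Constitutive control: cells transfected (Lipofectamine 2000) with Gal4-VP16 expression plasmid (2 μg) plus 5xUAS-luciferase reporter (2 μg), 18 h; replated 10,000 cells/well, 4 h; ligand or vehicle in quadruplicate for 18 h; luciferase read by Britelite Plus; signal as fold change over vehicle-treated cells. Mean ± s.e.m. (n=4); one-way ANOVA versus vehicle.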
In general terms: Reporter assays use an easily measured gene product as a stand-in for the process of interest.

In data set [2] the target is Nuclear receptor subfamily 4 group A member 2 (Homo sapiens) (UniProt P43354). In words: Modulation of full length human Nurr1 expressed in PC12 cells co-transfected with luciferase reporter plasmid harboring NurRE response element assessed as increase in luciferase activity at 1.56 to 6.25 uM incubated for 18 by luciferase reporter gene assay. The settings on record: PC-12, filed as modulator, dose 1.56-6.25 µM, time 18.0 hrs. Summed up:
(§2)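 Cells transfected (Lipofectamine 2000, 18 h) with full-length Nurr1 expression plasmid (2 μg) and 3xNBRE- or 3xNurRE-luciferase reporter (6 μg), no internal control normalisation; replated 10,000 cells/well, 4 h; ligand or vehicle in quadruplicate for 18 h; Britelite Plus luminescence as fold change over vehicle. Mean ± s.e.m. (n=4); one-way ANOVA versus vehicle.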

In data set [3] the test system is SK-N-BE(2). Put plainly: Cytotoxicity against human SKNBE(2) cells assessed as reduction in cell viability at 1.56 to 6.25 microM incubated for 18 hrs by Cell titer-glo assay. The conditions noted are these: dose 1.56-6.25 µM. In short, it runs like this:
(§3)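 Cells seeded 1.5 million per 10-cm dish; next day replated at 10,000 cells/well in 384-well format, 4 h, then ligand or vehicle (water, ethanol or DMSO by ligand) added in quadruplicate for 18 h; viability read by CellTiter-Glo luminescence. Mean ± s.e.m. (n=4), generally 2 independent experiments; one-way ANOVA versus vehicle.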
In general terms: In ATP-based viability assays light output follows the ATP content of the culture.

The target of data set [4] is Nuclear receptor subfamily 4 group A member 2 (Homo sapiens) (UniProt P43354). Put plainly: Modulation of full length human Nurr1 expressed in HEK293T cells co-transfected with RXRalpha and luciferase reporter plasmid harboring NurRE response element assessed as increase in luciferase activity at 1.56 to 6.25 uM incubated for 18 by luciferase reporter gene assay. The conditions noted are these: filed as modulator, dose 1.56-6.25 µM, time 18.0 hrs.

Data set [5] has the same target. Put plainly: Modulation of full length human Nurr1 expressed in PC12 cells co-transfected with RXRalpha and luciferase reporter plasmid harboring NurRE response element assessed as increase in luciferase activity at 1.56 to 6.25 uM incubated for 18 by luciferase reporter gene assay. The conditions noted are these: PC-12, filed as modulator, dose 1.56-6.25 µM, time 18.0 hrs.

Data set [6] has the same target. Put plainly: Modulation of full length human Nurr1 expressed in SKNBE(2) cells co-transfected with luciferase reporter plasmid harboring NBRE response element assessed as increase in luciferase activity at 1.56 to 6.25 uM incubated for 18 by luciferase reporter gene assay. The conditions noted are these: SKNBE2, filed as modulator, dose 1.56-6.25 µM, time 18.0 hrs. Summed up:
as §2

Data set [7] shares this target. Put plainly: Modulation of full length human Nurr1 expressed in HEK293T cells co-transfected with luciferase reporter plasmid harboring NurRE response element assessed as decrease in luciferase activity at 1.56 to 6.25 uM incubated for 18 by luciferase reporter gene assay. The settings on record: filed as modulator, dose 1.56-6.25 µM, time 18.0 hrs. Summed up:
as §2

Data set [8] shares this target. In words: Modulation of full length human Nurr1 expressed in PC12 cells co-transfected with RXRalpha and luciferase reporter plasmid harboring NurRE response element assessed as decrease in luciferase activity at 1.56 to 6.25 uM incubated for 18 by luciferase reporter gene assay. The settings on record: PC-12, filed as modulator, dose 1.56-6.25 µM, time 18.0 hrs.

Data set [9] deals with PC-12. Put plainly: Cytotoxicity against rat PC12 cells assessed as reduction in cell viability at 1.56 to 6.25 microM incubated for 18 hrs by Cell titer-glo assay. The settings on record: pc-12, 18 h, dose 1.56-6.25 µM. Summed up:
as §3

The target of data set [10] is Nuclear receptor subfamily 4 group A member 2 (Homo sapiens) (UniProt P43354). In words: Modulation of full length human Nurr1 expressed in SKNBE(2) cells co-transfected with RXRalpha and luciferase reporter plasmid harboring NurRE response element assessed as increase in luciferase activity at 1.56 to 6.25 uM incubated for 18 by luciferase reporter gene assay. The conditions noted are these: SKNBE2, filed as modulator, dose 1.56-6.25 µM, time 18.0 hrs.

Data set [11] has the same target. In words: Modulation of full length human Nurr1 expressed in HEK293T cells co-transfected with RXRalpha and luciferase reporter plasmid harboring NBRE response element assessed as decrease in luciferase activity at 1.56 to 6.25 uM incubated for 18 by luciferase reporter gene assay. The conditions noted are these: filed as modulator, dose 1.56-6.25 µM, time 18.0 hrs.

The target is the same in data set [12]. Put plainly: Modulation of full length human Nurr1 expressed in HEK293T cells co-transfected with luciferase reporter plasmid harboring NBRE response element assessed as decrease in luciferase activity at 1.56 to 6.25 uM incubated for 18 by luciferase reporter gene assay. The conditions noted are these: filed as modulator, dose 1.56-6.25 µM, time 18.0 hrs. In short, it runs like this:
as §2

Data set [13] shares this target. In words: Modulation of full length human Nurr1 expressed in PC12 cells co-transfected with luciferase reporter plasmid harboring NBRE response element assessed as increase in luciferase activity at 1.56 to 6.25 uM incubated for 18 by luciferase reporter gene assay. The conditions noted are these: PC-12, filed as modulator, dose 1.56-6.25 µM, time 18.0 hrs. Summed up:
as §2

The target is the same in data set [14]. Put plainly: Modulation of full length human Nurr1 expressed in HEK293T cells co-transfected with luciferase reporter plasmid harboring NurRE response element assessed as increase in luciferase activity at 1.56 to 6.25 uM incubated for 18 by luciferase reporter gene assay. The conditions noted are these: filed as modulator, dose 1.56-6.25 µM, time 18.0 hrs. In short, it runs like this: as §2

The test system of data set [15] is HEK-293T. Put plainly: Cytotoxicity against human HEK293T cells assessed as reduction in cell viability at 1.56 to 6.25 microM incubated for 18 hrs by Cell titer-glo assay. The conditions noted are these: dose 1.56-6.25 µM. In short, it runs like this: as §3
In data set [16] the target is Nuclear receptor subfamily 4 group A member 2 (Homo sapiens) (UniProt P43354). Put plainly: Modulation of full length human Nurr1 expressed in SKNBE(2) cells co-transfected with RXRalpha and luciferase reporter plasmid harboring NurRE response element assessed as decrease in luciferase activity at 1.56 to 6.25 uM incubated for 18 by luciferase reporter gene assay. The conditions noted are these: SKNBE2, filed as modulator, dose 1.56-6.25 µM, time 18.0 hrs.

For data set [17] the target is unchanged. In words: Modulation of full length human Nurr1 expressed in HEK293T cells co-transfected with RXRalpha and luciferase reporter plasmid harboring NurRE response element assessed as decrease in luciferase activity at 1.56 to 6.25 uM incubated for 18 by luciferase reporter gene assay. The conditions noted are these: filed as modulator, dose 1.56-6.25 µM, time 18.0 hrs.

In data set [18] the test system is SKNBE2. In words: Modulation of Gal4-fused VP16 expressed in SKNBE(2) cells co-transfected with UAS repoter gene assessed as decrease in luciferase activity at 1.56 to 6.25 uM incubated for 18 hrs by luciferase reporter gene assay. The settings on record: Human alphaherpesvirus 2, filed as modulator, dose 1.56-6.25 µM. Summed up:
as §1

Data set [19] concerns the target Nuclear receptor subfamily 4 group A member 2 (Homo sapiens) (UniProt P43354). Put plainly: Modulation of full length human Nurr1 expressed in SKNBE(2) cells co-transfected with luciferase reporter plasmid harboring NBRE response element assessed as decrease in luciferase activity at 1.56 to 6.25 uM incubated for 18 by luciferase reporter gene assay. The conditions noted are these: SKNBE2, filed as modulator, dose 1.56-6.25 µM, time 18.0 hrs. Summed up:
as §2

In data set [20] the test system is SK-N-BE(2). In words: Cytotoxicity against human SKNBE2 cells assessed as reduction in cell viability at 5 to 100 uM incubated for 18 hrs by Cell titer-glo assay. The settings on record: dose 5-100 µM. Summed up:
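Cells seeded at 1.5 million per 10-cm dish. Next day they were replated at 10,000 cells/well and rested 4 h. Ligand or vehicle (water, ethanol or DMSO, by ligand) was added in dose-response format in quadruplicate. After 18 h, viability was read by CellTiter-Glo luminescence. Data are mean ± s.e.m., generally representative of 2 independent experiments. One-way ANOVA versus vehicle.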

Nuclear receptor subfamily 4 group A member 2 (Homo sapiens), sequence (P43354 whole entry): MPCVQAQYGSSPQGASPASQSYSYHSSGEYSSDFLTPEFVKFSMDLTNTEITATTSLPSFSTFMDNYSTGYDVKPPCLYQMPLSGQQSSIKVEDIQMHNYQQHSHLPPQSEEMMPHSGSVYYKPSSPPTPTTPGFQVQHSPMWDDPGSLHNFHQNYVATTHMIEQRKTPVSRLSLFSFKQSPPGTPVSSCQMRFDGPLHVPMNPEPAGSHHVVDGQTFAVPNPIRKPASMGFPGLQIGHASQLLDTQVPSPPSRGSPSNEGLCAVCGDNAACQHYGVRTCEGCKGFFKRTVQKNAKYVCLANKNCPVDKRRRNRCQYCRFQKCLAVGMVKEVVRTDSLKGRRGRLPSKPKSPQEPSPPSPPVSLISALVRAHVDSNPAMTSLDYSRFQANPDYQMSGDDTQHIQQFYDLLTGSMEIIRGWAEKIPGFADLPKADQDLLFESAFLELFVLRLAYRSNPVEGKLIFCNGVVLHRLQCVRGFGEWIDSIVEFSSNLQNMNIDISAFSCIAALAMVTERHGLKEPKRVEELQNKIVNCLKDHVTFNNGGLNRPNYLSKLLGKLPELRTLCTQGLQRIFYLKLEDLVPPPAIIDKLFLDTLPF

As to `CC1=C(O)C(=O)C=C2C1=CC=C1[C@@]2(C)CC[C@@]2(C)[C@@H]3C[C@](C)(C(=O)O)CC[C@]3(C)CC[C@]12C` [CELASTROL], the outcome in [1], in data set [2], in data set [4], in [5], in data set [6] and in data set [7] was Active. The result in data set [8], in data set [10], in data set [11], in [12], in data set [13] and in data set [14] was Active. The result in [16], in [17], in data set [18] and in [19] was Active. In addition, the Activity entry in [3], in data set [9] and in data set [15] was “Toxic” throughout.

Consider `CCCCCCCC(=O)c1c(O)cc(O)cc1CC(=O)OCC` [CYTOSPORONE B], for which the Activity result in [20] is listed as “Toxic”.
